Source: PubChem (several laboratories)
This is a sample that favours compounds with a hit; in the whole collection about 1.1% have one here.
KLK5 inh – kallikrein 5 (human) inhibition | Q9Y337 | recombinant hK5, fluorogenic AMC substrate cleavage | inhibition, % at 5 µM | hit rate 0.59% among 210,000 | AID 873;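 active = inhibition of 40% or more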;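 also: 0% = enzyme controls without compound and 100% = no-enzyme blanks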
Hep lipid drop – hepatic lipid droplet formation modulation. AML12 mouse hepatocytes, oleate lipid droplets, BODIPY imaging. inhibition, % at 6.5 µM. hit rate 0.4% among 240,000;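 active = lipid droplet intensity inhibited by at least 50%, with more than 500 cells counted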
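Assay system: AML12 mouse liver cells | Compound: 6.5 µM single-point dosing | Schedule: Overnight exposure | Technique: Fluorescence imaging, 20x objective, two fields per well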
Thrombin inh – thrombin (human) inhibition; alpha-thrombin, Boc-VPR-AMC fluorogenic substrate cleavage; inhibition, % at 5 µM; hit rate 0.26% among 220,000; AID 1046;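 active = inhibition at or above 40%; inactive = inhibition below 40%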;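 also: 0% = enzyme with no compound and 100% = wells without enzyme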
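System – human alpha-thrombin · Medium – pH 7.5 Tris (50 mM) with NaCl 150 mM, Tween 20 0.05% · Compound – single-point dosing at 5 µM, 0.2% DMSO · Incubation – enzyme reaction carried out at room temperature · Technique – fluorescence of released AMC, ex 355 nm, em 460 nm · Read-out basis – % inhibition of thrombin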
FXIa inh – inhibitors of human coagulation factor XIa; purified FXIa, Boc-Glu-Ala-Arg-AMC fluorogenic substrate; inhibition, % at 5 µM; hit rate 0.14% among 220,000; P03951; AID 798;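 active = inhibition of at least 40%; inactive = inhibition below 40%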;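 also: fluorescence of freed AMC excited at 355 nm; 0% = enzyme without compound and 100% = no enzyme blank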
Target sequence (P03951 19-387 limits assumed): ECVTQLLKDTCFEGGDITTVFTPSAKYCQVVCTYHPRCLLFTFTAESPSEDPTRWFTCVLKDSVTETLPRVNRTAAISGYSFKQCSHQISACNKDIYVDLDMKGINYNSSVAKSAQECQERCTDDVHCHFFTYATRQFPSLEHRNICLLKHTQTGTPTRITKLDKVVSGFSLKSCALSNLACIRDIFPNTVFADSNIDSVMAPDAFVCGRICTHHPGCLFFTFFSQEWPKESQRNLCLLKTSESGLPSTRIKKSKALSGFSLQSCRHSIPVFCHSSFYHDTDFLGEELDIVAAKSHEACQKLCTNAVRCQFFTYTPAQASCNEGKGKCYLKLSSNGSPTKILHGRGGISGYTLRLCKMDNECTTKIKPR
Target sequence (P03951 388-625 limits assumed): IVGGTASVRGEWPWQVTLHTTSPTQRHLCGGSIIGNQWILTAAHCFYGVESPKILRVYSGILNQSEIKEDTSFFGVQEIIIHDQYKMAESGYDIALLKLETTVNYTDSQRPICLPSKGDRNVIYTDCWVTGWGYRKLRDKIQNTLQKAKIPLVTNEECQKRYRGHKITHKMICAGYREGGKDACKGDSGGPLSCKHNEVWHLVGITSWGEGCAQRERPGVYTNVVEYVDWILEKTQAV
FXIIa inh – inhibitors of human coagulation factor XIIa; P00748; hit rate 0.3% among 220,000; purified FXIIa, Boc-QGR-AMC fluorogenic substrate, 2 h; AID 800; inhibition, % at 5 µM; in the data active = inhibition above about 40%;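 also: 0% = enzyme with no compound and 100% = blank without enzyme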
Biofilm kill mix – mixture kills Candida albicans biofilm cells; C. albicans biofilm persisters + clotrimazole, fluorescence viability; primary screen in compound mixtures of four per well; hit rate 0.02% among 120,000; inhibition, % at 7.6 µM;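 active = inhibition above 30.3% in the primary screen of four-compound pools, then above 30% when the compound was retested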;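 also: compounds exposed to preformed 24 h biofilms for 48 h; 0% = untreated biofilm control and 100% = clotrimazole plus chlorhexidine kill blank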
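Test system: C. albicans biofilms. Buffer or medium: RPMI/MOPS medium, pH 7.0. Timing: 48 h compound exposure at 37 °C. Technique: Alamar Blue fluorescence. Evaluation: percent inhibition of biofilm viability.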
The depositor's hits bear a star.

Results for COc1ccccc1N1CCN(Cc2c[nH]c3ccccc23)CC1 ?
KLK5 inh: -3.9; Hep lipid drop: -11.6; Thrombin inh: -1.3; FXIa inh: -2.0; FXIIa inh: 7.6; Biofilm kill mix: 13.3

Results for COc1ccc(CNC(=O)C(C)N2C(=O)COc3ccc(C)cc32)c(OC)c1 (stereo not drawn) ?
KLK5 inh: 0.5; Hep lipid drop: -84.3; Thrombin inh: 4.6; FXIa inh: 1.1; FXIIa inh: 15.5; Biofilm kill mix: 19.7

What do the screens show for `Cc1ccc(C(=O)CC2(O)C(=O)N(Cc3ccccc3)c3ccccc32)o1` (stereo not drawn)?
KLK5 inh: 5.7; Hep lipid drop: -10.1; Thrombin inh: -8.4; FXIa inh: -5.1; FXIIa inh: -5.2

How did CCCCN(C)CCNC(=O)c1cn(C)c(=O)c2c1c1ccccc1n2C do in these assays?
Hep lipid drop: 11.8

What do the screens show for `CCc1nn(C(C)C(=O)NC2CCCCCC2)c(=O)c2cc3occc3n12` (stereo not drawn)?
Hep lipid drop: 2.7

How did CCn1c(SCC(=O)N2CCN(c3ccccc3)CC2)nnc1-c1cc2cc(Cl)ccc2o1 do in these assays?
KLK5 inh: 0.4; Hep lipid drop: -0.4; Thrombin inh: 15.9; FXIa inh: 18.2; FXIIa inh: 46.6*

How did CC(=O)n1nc(-c2cccnc2)nc1NCc1cccs1 do in these assays?
KLK5 inh: 1.7; Hep lipid drop: 11.8; FXIa inh: 1.5; FXIIa inh: 8.2; Biofilm kill mix: 9.1

Results for Cc1[nH]c(=O)[nH]c(=O)c1/C=N/NC(=O)[C@H](C)N ?
KLK5 inh: 51.7*; Hep lipid drop: 2.7; Thrombin inh: 25.0; FXIa inh: 18.3; FXIIa inh: 39.8; Biofilm kill mix: 9.8

How did CCc1nnc(NC(=O)CCC(=O)N2CCN(Cc3ccc(C)cc3C)CC2)s1 do in these assays?
Hep lipid drop: 3.9

Results for CC(C)Nc1nc(C#N)nc(NC(C)C)n1 ?
KLK5 inh: 97.2*; Thrombin inh: 102.3*; FXIa inh: 1.6; FXIIa inh: 6.2

What do the screens show for `Nc1nnc(SCC(=O)c2ccc3ccccc3c2)s1`?
KLK5 inh: -5.2; Hep lipid drop: -3.3; Thrombin inh: -2.9; FXIa inh: -0.6; FXIIa inh: -5.7

How did COc1ccc(-c2cc(C)no2)cc1S(=O)(=O)NCCc1ccco1 do in these assays?
Hep lipid drop: -5.2

Results for C=CCn1c(Cc2cccs2)nnc1SCC(=O)Nc1ccc(OC)c(OC)c1 ?
KLK5 inh: -6.8; Hep lipid drop: -2.8; Thrombin inh: 3.3; FXIa inh: -0.7; FXIIa inh: 19.6

How did Cc1cc(OCC(=O)Nc2ccc(CN3CCCCC3)cc2)ccc1Cl do in these assays?
KLK5 inh: 42.4*; Hep lipid drop: 0.8; Thrombin inh: 16.3; FXIa inh: 28.9; FXIIa inh: 21.2; Biofilm kill mix: 4.6

What do the screens show for `Cc1cc2c(c(=O)n1C)C(Cc1ccccc1)C(C#N)=C(N)O2` (stereo not drawn)?
KLK5 inh: 11.1; Hep lipid drop: -3.5; Thrombin inh: -1.8; FXIa inh: 14.3; FXIIa inh: 45.4*

What do the screens show for `COc1ccc(S(=O)(=O)NCCOc2cccc3cccnc23)cc1OC`?
KLK5 inh: 11.1; Hep lipid drop: -18.4; Thrombin inh: 11.4; FXIa inh: 42.1*; FXIIa inh: 30.4; Biofilm kill mix: 11.6

How did COc1cc(NC(=O)CCc2c(C)[nH]c(=O)c(C#N)c2C)cc(OC)c1 do in these assays?
Hep lipid drop: 7.2

How did Cc1cc(C)c(C)c(S(=O)(=O)ON2C(=O)c3ccccc3C2=O)c1C do in these assays?
KLK5 inh: 11.8; Thrombin inh: 18.1; FXIa inh: 72.3*; FXIIa inh: 52.7*

How did COc1ccc(-c2[nH]ncc2CN(CCO)CC23CC4CC(CC(C4)C2)C3)c(OC)c1 do in these assays?
Hep lipid drop: -2.1; Thrombin inh: -1.3; FXIa inh: -1.1; FXIIa inh: 5.5; Biofilm kill mix: 13.3

What do the screens show for `COC(=O)c1[nH]c2cc(C)ccc2c1NC(=O)CN1CCc2cc(OC)c(OC)cc2C1`?
KLK5 inh: 97.5*; Hep lipid drop: -20.9; Thrombin inh: 3.9; FXIa inh: -7.7; FXIIa inh: -1.3

How did COc1cc(C)c(S(=O)(=O)NCc2cccs2)cc1C do in these assays?
KLK5 inh: 27.2; Hep lipid drop: -13.9; Thrombin inh: 30.3; FXIa inh: 8.0; FXIIa inh: 108.3*

How did N=C1C=CC=C2C1=NC1(CCCCC1)N2O do in these assays?
KLK5 inh: 98.2*; Hep lipid drop: -13.6; Thrombin inh: 104.0*; FXIa inh: 32.4; FXIIa inh: 11.9

What do the screens show for `Cn1c(SCC(=O)NCc2cccs2)nnc1-c1cccs1`?
KLK5 inh: 51.6*; Hep lipid drop: 6.9; Thrombin inh: 16.3; FXIa inh: 9.6; FXIIa inh: 14.7

How did CCOC(=O)c1cn(CC2CC2)c2cc(F)c(F)cc2c1=O do in these assays?
KLK5 inh: -1.0; Hep lipid drop: -0.7; Thrombin inh: -2.5; FXIa inh: -3.6; FXIIa inh: 2.4; Biofilm kill mix: 3.1

What do the screens show for `COC(=O)c1[nH]c2cc(OC)ccc2c1NC(=O)CCN1CCCC(C)(C)C1`?
KLK5 inh: -11.8; Thrombin inh: 9.9; FXIa inh: 13.9; FXIIa inh: 20.6

How did Cc1cc(N/N=C/c2ccc(O)cc2)nc(NS(=O)(=O)c2ccccc2)n1 do in these assays?
KLK5 inh: 47.0*; Hep lipid drop: 12.7; Thrombin inh: 35.4; FXIa inh: 10.1; FXIIa inh: 5.7; Biofilm kill mix: 16.6

How did O=C(Cc1ccccc1)N/N=C/c1ccc(S(=O)(=O)O)o1 do in these assays?
KLK5 inh: 2.9; Hep lipid drop: 26.9; Thrombin inh: -2.6; FXIa inh: -0.3; FXIIa inh: 4.9; Biofilm kill mix: 14.8

How did C=CCN1C(=O)C2(OCCO2)c2cc(C)ccc21 do in these assays?
Hep lipid drop: 8.4

What do the screens show for `Cc1ccc(C)c(C(=O)c2c(C)nc3sccn23)c1`?
KLK5 inh: 43.6*; Thrombin inh: 21.7; FXIa inh: 4.1; FXIIa inh: 26.3

Results for O=C(COc1ccc(S(=O)(=O)Nc2ccccc2)cc1)N1CCOCC1 ?
KLK5 inh: 20.6; Hep lipid drop: 0.6; Thrombin inh: 53.1*; FXIa inh: 6.0; FXIIa inh: 18.4

How did CCc1ccccc1NC(=S)N=Nc1c(O)n(C)c2ccc(S(=O)(=O)N3CCOCC3)cc12 do in these assays?
KLK5 inh: -24.5; Hep lipid drop: -11.9; Thrombin inh: 11.5; FXIa inh: 9.1; FXIIa inh: 14.0; Biofilm kill mix: 14.1
